In ChEMBL document CHEMBL1126765, “Analogues of capsaicin with agonist activity as novel analgesic agents; structure-activity studies. 1. The aromatic "A-region"” (J Med Chem, 1993) one finds EC50, pKa and ED50 data, which are given here for 42 molecules.

Structures are written as SMILES.

For one data set, the species on record is Rattus norvegicus. The data set can be described thus: In vitro effective concentration for [Ca2+] uptake and accumulation of [Ca2+] in neonatal rat cultured spinal sensory neurons. In kind it is functional. The gist of the method: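 Newborn rat DRG neurones dissociated with collagenase then 2.5 mg/mL trypsin at 37 °C, plated with 1 μg/mL NGF, 10^-4 M cytosine arabinoside for 48 h; used at 3-7 days. Cells washed in Ca-free HEPES BSS pH 7.4, then given compound plus 10 μCi/mL 45Ca2+ with 1% DMSO for 10 min at room temperature. SDS-extracted, scintillation counted. Sigmoidal fit; ≥6 replicates, ≥2 experiments; mean ± SEM.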

Data set [1] in a line: Acid dissociation constant was determined. In kind it is ADME.
The subject of the next data set is Mus musculus. The data set can be described thus: In vivo analgesic activity, mouse tail flick latency in antinociceptive assay. In kind it is functional. The gist of the method: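 Female CD-1 mice, about 20 g, fasted overnight. Drug or vehicle given s.c. into the back of the neck, 10 per group. Tail flick latency to a focused light beam measured 1 h later at 3.5 cm from the tip, 30 s cutoff. % analgesia = (drug − vehicle latency)/(30 s − vehicle latency); ED50 = dose giving 50% analgesia. Mann-Whitney U or Dunnett's test.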

For another data set, the species on record is Cavia porcellus. Put plainly: In vitro contraction in guinea pig ileum equivalent to 50% capsaicin response. In kind it is functional. The method in brief: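 Male Dunkin-Hartley guinea pig ileum segments in Tyrode's solution at 37 °C, gassed 95% O2/5% CO2, isometric recording, 1 h equilibration under 0.5 g tension. […] doses given at 1 h intervals with frequent washes. Contraction amplitude expressed as % of maximal capsaicin response; EC50 = concentration giving 50% of that response; mean ± SEM from at least four tissues.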

`CCCCCCCCNC(=O)Cc1ccc(O)c(OC)c1OC`: in the data set filed under Rattus norvegicus, the EC50 (usually the concentration at which the effect is half-maximal) was greater than 100 µM. Still for that read-out and setting: the result for `CCCCCCCCNC(=O)Cc1ccc2ncccc2c1` reads greater than 100 µM. For the molecule `CCCCCCCCNC(=O)Cc1ccc(O)c(OCC)c1`, the values for the EC50 in the data set filed under Rattus norvegicus and in the data set listed under Cavia porcellus were 4.34 µM and 4.96 µM, respectively. Besides, in data set [1], the pKa (as a rule, the pH at which an ionisable group is half protonated) turned out to be 10.4. Also, the ED50 (usually the dose at which the effect has come halfway, by size or by number of responders) with Mus musculus is greater than 50 µmol/kg.

In the data set filed under Rattus norvegicus, `CCCCCCCCNC(=O)Cc1ccc(O)c(NC(C)=O)c1` had an EC50 greater than 100 µM. This molecule returned a pKa in data set [1] of 9.7.

In the case of `CCCCCCCCC(=O)NCc1ccc(N)c(OC)c1`, the EC50 in the data set filed under Rattus norvegicus is greater than 10 µM.

For `CCCCCCCCC(=O)NCc1ccccc1OC`, the EC50 in the data set filed under Rattus norvegicus was greater than 100 µM.

In the case of `CCCCCCCCC(=O)NCc1ccnc(OC)c1`, the response in the data set listed under Rattus norvegicus was half-maximal at 31.5 µM (EC50).

As to `CCCCCCCCNC(=O)Cc1ccc(O)c2c1OCCO2`, the concentration giving a half-maximal response (EC50) in the data set filed under Rattus norvegicus is greater than 100 µM.

`CCCCCCCCNC(=O)Cc1ccc(OC)c(O)c1` displayed an EC50 in the data set filed under Rattus norvegicus of 1.82 µM. Take `CCCCCCCCC(=O)NCc1ccc(O)c(O)c1`: the EC50 in the data set filed under Rattus norvegicus worked out at 0.63 µM; in the data set filed under Cavia porcellus it was 0.22 µM. For the same molecule, in the data set on Mus musculus, the ED50 was determined as 20 µmol/kg.

As for `CCCCCCCCNC(=O)Cc1cc(OC)c(O)c(OC)c1`, the EC50 in the data set listed under Rattus norvegicus is greater than 100 µM. The molecule `CCCCCCCCC(=O)NCc1ccc(O)c(O)c1O` yielded an EC50 in the data set filed under Rattus norvegicus of 7.64 µM. For the molecule `CCCCCCCCNC(=O)Cc1ccc(O)c(O)c1`, the EC50 in the data set filed under Rattus norvegicus is 0.41 µM; in the data set listed under Cavia porcellus, 0.33 µM. Also, in data set [1], the pKa turned out to be 9.2. In the data set with Mus musculus, this molecule came in with an ED50 of 50 µmol/kg. In the case of `CCCCCCCCC(=O)NCc1ccc(OC)c(OC)c1`, the values for the EC50 in the data set listed under Rattus norvegicus and in the data set listed under Cavia porcellus were 6.41 µM and 1.15 µM, respectively. For the same molecule, the ED50 with Mus musculus is greater than 50 µmol/kg. As to `CCCCCCCCC(=O)NCc1ccc(O)cc1OC`, the EC50 in the data set filed under Rattus norvegicus is greater than 100 µM. On the same count and under the same terms, then `CCCCCCCCC(=O)NCc1cc(OC)c(O)cc1OC`, with greater than 100 µM. Consider `CCCCCCCCNC(=O)Cc1ccc(O)c([N+](=O)[O-])c1`, for which the figures for the EC50 in the data set filed under Rattus norvegicus and in the data set filed under Cavia porcellus were 1.04 µM and 2.78 µM, respectively. This molecule showed a pKa in data set [1] of 7.7. In the data set with Mus musculus, the ED50 was greater than 50 µmol/kg. `CCCCCCCCC(=O)NCc1cc(O)cc(OC)c1` had an EC50 in the data set listed under Rattus norvegicus greater than 100 µM. Consider `CCCCCCCCNC(=O)Cc1ccc(O)c(OC)c1`, for which the figures for the EC50 in the data set filed under Rattus norvegicus and in the data set filed under Cavia porcellus were 0.3 µM and 0.33 µM, respectively. In data set [1], this molecule displayed a pKa of 9.9. Besides, it took a dose of 9.2 µmol/kg to reach the 50% effect level with Mus musculus (ED50). The molecule `CCCCCCCCNC(=O)Cc1ccc(OC)c(C)c1` showed an EC50 in the data set filed under Rattus norvegicus greater than 100 µM.

`CCCCCCCCNC(=O)Cc1ccc(O)c(C)c1` yielded an EC50 in the data set listed under Rattus norvegicus greater than 100 µM. The molecule also had a pKa in data set [1] of 10.6. Molecule `CCCCCCCCC(=O)NCc1ccc(S)c(OC)c1` displayed an EC50 in the data set filed under Rattus norvegicus greater than 100 µM. The same measure, in the same setting: then `CCCCCCCCNC(=O)Cc1cccc(OC)c1`, with greater than 100 µM. For the molecule `CCCCCCCCC(=O)NCc1ccc(O)c(OC)c1` [NONIVAMIDE], the EC50 was determined as 0.55 µM in the data set listed under Rattus norvegicus and 0.4 µM in the data set listed under Cavia porcellus. The molecule further had an ED50 in the data set with Mus musculus of 5 µmol/kg. In the data set filed under Rattus norvegicus, `CCCCCCCCC(=O)NCc1cccc(OC)c1` came in with an EC50 greater than 100 µM. Still for that read-out and setting: the result for `CCCCCCCCC(=O)NCc1cc[n+]([O-])cc1` reads greater than 100 µM.

`CCCCCCCCC(=O)NCc1ccc(OC)cc1`: the figures for the EC50 in the data set filed under Rattus norvegicus and in the data set listed under Cavia porcellus were greater than 100 µM and 22.2 µM, respectively. The ED50 in the data set with Mus musculus was greater than 50 µmol/kg. In the data set filed under Rattus norvegicus, `CCCCCCCCC(=O)NCc1cc(OC)c(OC)c(OC)c1` returned an EC50 greater than 100 µM. The same measure, in the same setting: the result for `CCCCCCCCC(=O)NCc1cc(=O)c(O)co1` reads greater than 100 µM; that for `CCCCCCCCC(=O)NCc1cccc(O)c1`, greater than 100 µM.

With `CCCCCCCCNC(=O)Cc1ccc(O)c(Cl)c1`, the EC50 is 0.26 µM in the data set filed under Rattus norvegicus and 0.68 µM in the data set filed under Cavia porcellus. Also, in data set [1], the pKa is 9. Also, in the data set on Mus musculus, the ED50 was greater than 50 µmol/kg.

`CCCCCCCCC(=O)NCc1ccccc1` [NONANOIC ACID BENZYLAMIDE] displayed an EC50 in the data set listed under Rattus norvegicus greater than 100 µM. The molecule `CCCCCCCCNC(=O)Cc1ccc(O)c(N)c1` yielded an EC50 in the data set listed under Rattus norvegicus greater than 100 µM. This molecule also came in with a pKa in data set [1] of 10. Consider `CCCCCCCCC(=O)NCc1cccnc1`, for which, in the data set listed under Rattus norvegicus, the EC50 is greater than 100 µM. In turn, `CCCCCCCCC(=O)NCc1ccc2[nH]ccc2c1` displayed an EC50 in the data set filed under Rattus norvegicus greater than 100 µM. Still for that read-out and setting: the result for `CCCCCCCCC(=O)NCc1ccncc1` reads 28 µM; that for `CCCCCCCCNC(=O)Cc1ccc2c(c1)OCO2`, greater than 100 µM. On the same count and under the same terms, the result for `CCCCCCCCC(=O)NCc1ccc2c(c1)OCO2` reads greater than 100 µM.

Consider `COc1cc(CNC(=O)CCCC/C=C/C(C)C)ccc1O` [CAPSAICIN], for which the EC50 in the data set filed under Rattus norvegicus worked out at 0.3 µM; in the data set listed under Cavia porcellus, 0.26 µM. This molecule returned an ED50 in the data set on Mus musculus of 15 µmol/kg. Turning to `CCCCCCCCC(=O)NCc1ccc(C(=O)O)cc1`, the EC50 in the data set filed under Rattus norvegicus was greater than 100 µM. The same measure, in the same setting: the result for `CCCCCCCCC(=O)NCc1ccc([N+](=O)[O-])c(OC)c1` reads 7.91 µM. On to `CCCCCCCCNC(=O)Cc1ccc(O)cc1`, for which the results for the EC50 in the data set filed under Rattus norvegicus and in the data set filed under Cavia porcellus were 6.5 µM and 2.75 µM, respectively. Further, in data set [1], the pKa was 10.2. The molecule further displayed an ED50 in the data set on Mus musculus greater than 50 µmol/kg.
